# Rows were chosen to be rich in hits. Some 2.6% of all compounds tested hit in one or more screens of this group.
# PRMT1 inh: blocks human protein arginine methyltransferase 1 | Q99873 | recombinant PRMT1, activity-based probe fluorescence polarization | inhibition, % at 2.79 µM | 370,000 compounds, 1.3% hits;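 active = inhibition above about 21% made by adding two undisclosed values, limit read from the data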
# TCR CD3 inh: human TCR-CD3 binding inhibition; 360,000 compounds, 0.37% hits; inhibition, % at 9.4 µM; TAMRA-labeled TCR probe fluorescence, biochemical; in the data active = inhibition above about 19%;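 also: recombinant mutant TCR 2C K166C tagged with TAMRA read by polarization; 0% = receptor in buffer alone and 100% = receptor with positive control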
# ABHD4 inh: inhibitors of mouse ABHD4; inhibition, % at 8.92 µM; AID 720543; purified mABHD4, FP-Rh probe fluorescence polarization; 370,000 compounds, 0.54% hits;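 active = inhibition exceeding the mean over every tested compound plus 3 SD, cut at about 30% in these data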;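 also: 0% = plate median of compound wells and 100% = S159A mutant with DMSO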
#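 Test system: mABHD4 protein; Read-out basis: % inhibition; Incubation: 45 min + 60 min at 25 °C; Repeats: single replicate; Technique: fluorescence polarization with parallel and perpendicular emission, 525/598 nm; Compound: 8.92 µM, single dose; Benchmarks: full inhibition S159A mutant plus DMSO, zero as sample-well median.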
# SIAE primary: inhibitors of human sialic acid acetylesterase SIAE; inhibition, % at 9.66 µM; Q9HAT2; SIAE FP-Rh probe binding, fluorescence polarization; 370,000 compounds, 0.69% hits;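 active = inhibition above a cutoff: mean of compounds within the control limits plus 3 SD of those, cut at about 17% in these data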;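 also: 0% = plate median of compound wells and 100% = probe without SIAE protein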
# Target sequence (Q9HAT2 whole entry, looked up): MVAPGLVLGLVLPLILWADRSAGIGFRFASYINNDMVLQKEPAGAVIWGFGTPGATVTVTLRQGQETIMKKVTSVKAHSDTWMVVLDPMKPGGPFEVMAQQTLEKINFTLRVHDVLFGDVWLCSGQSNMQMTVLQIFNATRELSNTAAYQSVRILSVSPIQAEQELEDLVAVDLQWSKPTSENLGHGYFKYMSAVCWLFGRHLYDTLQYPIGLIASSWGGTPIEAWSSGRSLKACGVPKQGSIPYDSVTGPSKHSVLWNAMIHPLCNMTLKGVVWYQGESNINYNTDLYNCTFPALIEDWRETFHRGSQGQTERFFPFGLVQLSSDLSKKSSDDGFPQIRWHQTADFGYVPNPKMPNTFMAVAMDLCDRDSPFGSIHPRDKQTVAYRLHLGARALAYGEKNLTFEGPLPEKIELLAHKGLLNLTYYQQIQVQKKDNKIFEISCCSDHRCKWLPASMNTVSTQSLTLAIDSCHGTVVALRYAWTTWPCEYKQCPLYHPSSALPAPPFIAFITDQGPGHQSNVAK
# HTRA1 inh: inhibitors of human serine peptidase HTRA1 | Q92743 | recombinant HTRA1, FP-rhodamine activity-based probe, fluorescence polarization | inhibition, % at 5.96 µM | 340,000 compounds, 0.5% hits; in the data active = inhibition above about 36%;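 also: 0% = enzyme with DMSO and 100% = wells lacking enzyme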
# PRMT1 confirm: confirmation of human PRMT1 inhibitors; shares compounds with PRMT1 inh; recombinant His-PRMT1, activity-based probe fluorescence polarization; inhibition, % at 2.79 µM; 3,300 compounds, 42% hits; AID 687036;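 active = mean inhibition across replicates above the hit cutoff derived for the earlier primary screen, cut at about 22% in these data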
# An asterisk follows results filed as active; . = not tested or not shown.
SMILES,PRMT1 inh,TCR CD3 inh,ABHD4 inh,SIAE primary,HTRA1 inh,PRMT1 confirm
C=CCN(CC#Cc1ccc(C)cc1)Cc1ccc(OC)cc1OC,-3,.,3,-4,.,.
CC(C)N(CCC(=O)c1ccc2ccccc2c1)Cc1ccccc1,54*,4,-7,-13,-8,71*
CCc1nnc(NC(=O)c2cc(-c3ccccn3)nc3ccccc23)s1,-2,2,3,-3,-2,.
CCN1C(=O)[C@H]2[C@H]3CN=C(SCC(=O)c4ccccc4)N3[C@@](C)(C(=O)OC)[C@H]2C1=O,83*,2,-4,7,-2,73*
COC(=O)[C@]12C[C@H](CC(=O)NCCc3ccccc3OC)C(=O)N(Cc3cccc4ccccc34)C1=C[C@H](COCc1ccccc1)O[C@@H]2C,3,.,-13,-7,.,.
CC(=O)c1ccc(S(=O)(=O)NCC(=O)NC(c2nc3ccccc3[nH]2)C(C)C)cc1 (stereo not given),34*,6,-2,-3,-2,38*
c1ccc2c(C3=NNC(=NC4CCCCC4)SC3)c[nH]c2c1,4,-2,16,7,8,.
COc1ccc(/C=C2\CC3(OC(=O)c4ccc(F)cc4)CCCN2C3)cc1 (stereo not given),2,.,5,0,.,.
COCC#Cc1cnc2c(c1)C(=O)N([C@@H](C)CO)C[C@H](C)[C@H](CN(C)C(=O)c1ccc3c(c1)OCO3)O2,-4,7,-3,8,.,.
CCCC[n+]1c(C)sc2cc(OC)ccc21,30*,1,4,4,-5,6
C1=C(c2ccc(-c3ccccc3)cc2)Nc2ncnn2C1c1ccco1 (stereo not given),39*,4,-8,-12,-14,22*
CCOC(=O)[C@]12CCC=C1N(Cc1ccco1)C(=O)[C@H](CC(=O)NCc1ccc(C)o1)C2,11,1,6,8,.,.
Nc1ncnc2c1ncn2[C@@H]1O[C@H](C(=O)NS(=O)(=O)c2cccc(F)c2)[C@@H](O)[C@H]1O,6,-4,-9,-4,.,.
C=CCN1C(=O)[C@H](CC(=O)NCC23CC4CC(CC(C4)C2)C3)[C@@]2(C(=O)OC)CCCCC=C12,-3,.,5,9,.,.
COC(=O)CC1C(=O)NCCN1C(=O)CSc1nc2ccccc2s1 (stereo not given),36*,2,-1,5,1,37*
CC(=O)Nc1ccc(SCCN2CC[C@@H](C(C)(C)C)CCC2=O)cc1,41*,3,0,2,1,43*
COc1cccc(N/N=C/c2cccc(Br)c2O)c1,11,0,7,12,12,.
Cn1c(=O)oc2ccc(S(=O)(=O)Nc3ccc(Cl)cc3[N+](=O)[O-])cc21,3,-10,9,-3,.,.
Cc1ccccc1Cn1cc(CN2[C@@H](C)COc3cc(Br)ccc3S2(=O)=O)nn1,-3,.,-3,4,.,.
COC(=O)[C@]12C[C@H](CC(=O)N3CCCC3)C(=O)N(Cc3cccc4ccccc34)C1=C[C@H](C1CCCC1)O[C@@H]2C,1,.,1,11,.,.
O=S(=O)(c1ccccc1F)N1CCN(Cc2cc3c(cc2O)OCO3)CC1,25*,0,6,5,6,12
Cc1cc(=O)[nH]c(SCn2nnc3ccccc3c2=O)n1,31*,1,-8,2,-6,6
S=c1[nH]nc(-c2cc(-c3ccco3)[nH]n2)n1-c1cccc2ccccc12,36*,0,13,2,-6,33*
Clc1cccc(Cc2c(-c3ccco3)nc3ccc(Cl)cn23)c1,47*,-2,7,6,.,17
Cn1c(NCc2ccc3occc3c2)nc2cc(-c3ccc(F)cc3)sc2c1=O,1,7,-5,-12,.,.
SMILES,PRMT1 inh,TCR CD3 inh,ABHD4 inh,SIAE primary,HTRA1 inh,PRMT1 confirm
O=C(O)c1ccccc1-c1ccc(/C=C/c2cc(C(F)(F)F)[nH]c(=O)n2)o1,29*,14,-30,-28,-4,25*
CCNC(=S)N/N=C(\C)c1cc2ccccc2o1,1,-2,-1,5,-6,.
COc1ccc(OC)c(NC(=O)CSc2sc3c(O)cc(=O)[nH]c3c2C#N)c1,26*,6,12,-8,-11,13
COC(=O)[C@]12C[C@H](CC(=O)N3CCN(C(=O)c4ccco4)CC3)C(=O)N(Cc3cccc4ccccc34)C1=C[C@H](COCc1ccccc1)O[C@@H]2C,4,.,-3,2,.,.
FC(F)(F)c1cc(Cl)c2nc(-c3ccco3)c(Cc3ccccc3C(F)(F)F)n2c1,47*,6,-2,4,.,15
Cc1ccc(NC(=S)NCC2CCN(C(C)c3ccccc3)C2)cc1 (stereo not given),-1,4,3,8,-10,.
O=C(Nc1ccc(Br)cc1)OC1CC2CC1[C@H]1CCCCN1[C@H]2Cc1ccccc1 (stereo not given in full),-8,.,-4,-1,.,.
COCCCNC(=O)C[C@H]1C[C@@]2(C(=O)OC)C(=C[C@H](C3CCCC3)O[C@@H]2C)N(Cc2ccc(Cl)cc2Cl)C1=O,3,.,-1,4,.,.
CC(C)Sc1nc(SCC(=O)NCc2ccco2)c2c3c(sc2n1)COC(C)(C)C3,31*,1,-22,-14,-24,10
COC(=O)[C@@]1(Sc2ccc(C)cc2)CC(=O)N(C(=O)C2CC2)[C@@H]1c1ccccc1,55*,7,2,5,.,58*
COc1ccc(C2C(C(=O)Nc3cc(OC)ccc3OC)CCC(=O)N2c2ccc(OC)cc2)cc1 (stereo not given),-1,.,-1,0,.,.
CC(=O)N=c1sc2ccccc2n1C,-2,9,5,-4,-1,.
O=C(CNC(=O)c1ccco1)OCC(=O)c1ccc([N+](=O)[O-])cc1,47*,-3,7,3,0,42*
Cc1ccc(C(=O)Nc2ccc(Cl)cc2C(F)(F)F)c(Cl)c1,-2,10,-1,1,-1,.
Oc1ccc2ccccc2c1CNc1ccccc1,7,7,1,5,-2,.
CN(Cc1ccccc1C#N)S(=O)(=O)c1cccs1,-2,-4,0,-5,-1,.
COc1ccc2ccccc2c1/C=N/NC(=O)c1cccc(Br)c1,2,-3,-3,-11,-42,.
CCC(=O)Oc1ccc2c(c1)O/C(=C\c1ccco1)C2=O,63*,-1,19,2,.,20
COc1ccc(C2C(C(=O)N3CCN(c4ccccc4Cl)CC3)CC(=O)N2c2ccc(OC)cc2)cc1 (stereo not given),1,.,2,2,.,.
Nc1c(C(=O)N2CCOCC2)sc2nc(N3CCOCC3)c3c(c12)CCCC3,34*,-11,8,-1,1,12
Cc1ccc(/C=C/C(=O)Nc2cccc3cccnc23)o1,59*,0,22,-4,22,23*
CCc1ccccc1NC(=O)CSc1nnc([C@@H](N)Cc2ccccc2)o1,43*,9,-4,0,18,28*
O=C(c1cc(Cl)cc(Cl)c1)N1CC[C@H]2[C@H](CCCN2Cc2ccc(F)cc2)C1,-3,.,-3,0,.,.
CC(C)c1ccc(N2C(=O)CC(Sc3ncn[nH]3)C2=O)cc1 (stereo not given),61*,5,-1,0,-9,64*
O=C(O)Cn1cc(CN2CCOCC2)c2ccccc21,1,0,6,1,-2,.

# Screening results deposited in PubChem by The Scripps Research Institute Molecular Screening Center.
